{"source": "paper PMC5515376", "about": "(Nature, 2016)", "key": {"[1]": {"tested_on": "P. falciparum 3D7 stage IV–V gametocytes", "assay": "In vitro transmission-blocking assay", "format": "cell-based, Plasmodium falciparum", "settings": "P. falciparum (3D7), Gametocyte (IV-V)", "in_short": "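3D7 cultures were treated 3 days with 50 mM N-acetyl-D-glucosamine to remove asexual parasites. Stage IV–V gametocytes were then isolated on a discontinuous Percoll gradient. Gametocytes (1.0 × 10^5 per well) were incubated with compound for 72 h. Viability was measured by CellTiter-Glo luminescence.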"}, "[2]": {"tested_on": "P. falciparum (NF54) stage V gametocytes", "assay": "P. falciparum standard membrane feeding assay", "format": "cell-based, Plasmodium falciparum"}, "[3]": {"tested_on": "P. falciparum (NF54) liver stage", "assay": "In vitro P. falciparum liver-stage assay", "format": "cell-based, Plasmodium falciparum"}, "[4]": {"assay": "Solubility assay in PBS", "format": "physicochemical", "settings": "PBS pH 7.4 with 1% DMSO", "in_short": "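Compound was prepared at 100 µM in triplicate, both in 100% DMSO and in PBS pH 7.4 with 1% DMSO. Samples were shaken at 750 r.p.m. for 18 h at room temperature. Analysis was by UPLC–MS with single-ion detection. PBS response was fitted to a two-point calibration built from the DMSO samples.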"}, "[5]": {"assay": "Plasma protein binding assay", "format": "in vitro ADME", "in_short": "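Binding was measured by equilibrium dialysis in a RED device. Compound at 5 µM, in duplicate, was placed in mouse plasma (0.95% acetonitrile, 0.05% DMSO) against PBS pH 7.4. Incubation was 5 h at 37 °C with 350 r.p.m. orbital shaking. Both sides were analysed by UPLC–MS with single-ion detection.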"}, "[6]": {"assay": "Metabolic stability assay, mouse liver microsomes", "format": "in vitro ADME", "in_short": "(§1)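 Liver microsomes (0.2 mg ml−1) were incubated with compound (0.5 and 5 µM) plus NADPH for 0, 10 and 90 min. Human microsomes or mouse CD-1 microsomes were used, as named in each line. Compound depletion was measured by LC–MS/MS and used to estimate Km, Vmax and half-life.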"}, "[7]": {"assay": "Metabolic stability assay, human liver microsomes", "format": "in vitro ADME", "in_short": "as §1"}, "[8]": {"tested_on": "HepG2 cell line", "assay": "Mammalian cell cytotoxicity assay", "format": "cell-based, human", "settings": "read-out: HepG2 CC50; 72 h", "in_short": "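HepG2, A549 or HEK293 cells were grown in DMEM with 10% FBS and 1% antibiotic–antimycotic and tested mycoplasma-free. Cells (1 × 10^6) were seeded one day before treatment. They were exposed to ascending compound doses for 72 h, and viability was read by CellTiter-Glo.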"}, "[9]": {"target": "hERG channel (Homo sapiens, UniProt Q12809)", "sequence (Q12809 whole entry)": "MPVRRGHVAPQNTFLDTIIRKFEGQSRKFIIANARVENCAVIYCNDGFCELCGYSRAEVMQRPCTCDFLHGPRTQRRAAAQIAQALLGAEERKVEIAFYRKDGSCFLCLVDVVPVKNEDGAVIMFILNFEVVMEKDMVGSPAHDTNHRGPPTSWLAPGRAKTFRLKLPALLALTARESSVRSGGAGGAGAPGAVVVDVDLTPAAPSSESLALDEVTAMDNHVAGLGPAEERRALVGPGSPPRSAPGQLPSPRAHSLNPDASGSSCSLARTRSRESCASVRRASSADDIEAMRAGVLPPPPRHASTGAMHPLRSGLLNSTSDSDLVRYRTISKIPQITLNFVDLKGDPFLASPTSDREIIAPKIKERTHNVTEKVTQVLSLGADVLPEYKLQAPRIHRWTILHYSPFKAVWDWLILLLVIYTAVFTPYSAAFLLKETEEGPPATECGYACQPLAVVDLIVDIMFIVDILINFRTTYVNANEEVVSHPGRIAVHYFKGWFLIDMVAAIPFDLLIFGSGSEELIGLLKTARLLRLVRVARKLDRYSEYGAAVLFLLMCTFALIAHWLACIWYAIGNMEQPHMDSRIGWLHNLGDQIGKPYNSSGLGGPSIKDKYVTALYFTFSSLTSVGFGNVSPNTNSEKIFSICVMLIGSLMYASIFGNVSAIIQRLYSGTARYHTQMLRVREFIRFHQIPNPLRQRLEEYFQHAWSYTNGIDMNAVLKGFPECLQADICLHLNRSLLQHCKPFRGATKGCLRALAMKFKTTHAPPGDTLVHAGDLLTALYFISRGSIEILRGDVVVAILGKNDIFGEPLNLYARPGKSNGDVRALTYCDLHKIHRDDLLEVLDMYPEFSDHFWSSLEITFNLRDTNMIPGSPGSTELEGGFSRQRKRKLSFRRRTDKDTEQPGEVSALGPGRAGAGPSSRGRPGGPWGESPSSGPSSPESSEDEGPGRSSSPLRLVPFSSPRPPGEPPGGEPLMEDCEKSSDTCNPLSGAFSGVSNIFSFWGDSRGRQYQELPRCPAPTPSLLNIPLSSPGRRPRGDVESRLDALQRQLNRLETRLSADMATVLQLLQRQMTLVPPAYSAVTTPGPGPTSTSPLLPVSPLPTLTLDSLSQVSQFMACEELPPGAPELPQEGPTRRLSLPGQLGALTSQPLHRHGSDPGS", "assay": "hERG channel inhibition assay", "format": "cell-based", "settings": "read-out: hERG IC50; IKr", "in_short": "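hERG current was measured in hERG-expressing cell lines by automated patch clamp (QPatch-HTX).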"}, "[10]": {"assay": "Mouse pharmacokinetics assay", "format": "in vivo", "settings": "CD-1 mice", "in_short": "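Female CD-1 mice received single intravenous and oral doses. Parameters were estimated by non-compartmental analysis.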"}, "[11]": {"assay": "Pharmacokinetics in P. falciparum 3D7^HLH/BRD-infected NSG mice", "format": "in vivo, mouse", "settings": "for AUC: huRBC NSG mice; for AUC0-inf / Cmax / MRT0-inf / Tmax / AUC0-t: infected NSG mice; for AUC0-t: t = 24 h"}, "[12]": {"tested_on": "P. berghei (ANKA GFP-luc) blood-stage parasites", "assay": "In vivo P. berghei blood-stage assay", "parameters": "species or system Plasmodium berghei", "settings": "CD-1 mice"}, "[13]": {"tested_on": "P. falciparum 3D7^HLH/BRD blood-stage parasites", "assay": "In vivo P. falciparum blood-stage assay", "parameters": "species or system Plasmodium falciparum", "settings": "huRBC NSG mice"}, "[14]": {"tested_on": "P. falciparum (NF54HT-GFP-luc) sporozoites", "assay": "In vivo P. falciparum liver-stage assay", "parameters": "species or system Plasmodium falciparum"}, "[15]": {"tested_on": "P. berghei (ANKA GFP-luc)", "assay": "In vivo P. berghei transmission-stage assay", "parameters": "species or system Plasmodium berghei", "settings": "for Compound remaining in the circulation (plasma concentration): P. berghei-infected CD-1 mice"}, "[16]": {"tested_on": "P. falciparum 3D7^HLH/BRD", "assay": "In vivo P. falciparum transmission-stage assay", "parameters": "species or system Plasmodium falciparum", "settings": "huRBC NSG mice; single oral 12.5 mg kg^−1; 7 days after treatment"}, "[17]": {"tested_on": "Salmonella typhimurium strains TA100, TA1535, TA98, TA1537 and Escherichia coli strain WP2uvrA", "assay": "Ames test", "settings": "in the presence or absence of S9 mix"}, "[18]": {"tested_on": "P. falciparum Dd2", "format": "cell-based, Plasmodium falciparum", "settings": "Dd2 cultures, inocula 10^5 to 10^9, 20 nM (EC90), 60 days"}, "[19]": {"settings": "IV (2.5) mg/kg, separate assay over 72 h"}}, "note": "“Also recorded” adds a separate entry of the source. Like-named read-outs stand apart in the source and are kept apart here. Marks after values point to notes of the source that are not given here.", "data": [{"smiles": "COc1ccc(NC(=O)N2CCCCN3[C@H](CN(C)C)[C@H](c4ccc(C#Cc5ccccc5)cc4)[C@@H]3C2)cc1", "note": "[BRD7929]", "values": [{"measurement": "EC50", "setting": "[1]", "result": 160, "unit": "nM"}, {"measurement": "EC50", "setting": "[2]; read-out: EC50, standard membrane-feeding assay, direct (D), single drug concentration (10 µM) immediately before blood feeding", "result": "< 10000", "unit": "nM"}, {"measurement": "EC50", "setting": "[2]; read-out: EC50, standard membrane-feeding assay, indirect (ID), parasites treated 24 h before mosquito feeding", "result": 270, "unit": "nM"}, {"measurement": "EC50", "setting": "[3]", "result": 340, "unit": "nM"}, {"measurement": "PBS solubility", "setting": "[4]", "result": 15, "unit": "µM"}, {"measurement": "Mouse Plasma protein binding", "setting": "[5]", "result": 99.9, "unit": "%"}, {"measurement": "Mouse Clint", "setting": "[6]", "result": 21, "unit": "µL/min/mg"}, {"measurement": "Human Clint", "setting": "[7]", "result": 31, "unit": "µL/min/mg"}, {"measurement": "CC50", "setting": "[8]", "result": 9000, "unit": "nM"}, {"measurement": "IC50", "setting": "[9]", "result": 2100, "unit": "nM"}, {"measurement": "AUC (estimated)", "setting": "[10]; 25 mg kg^−1 single-dose cure, estimated from pharmacokinetic studies", "result": 27.5, "unit": "µM·h"}, {"measurement": "CL", "setting": "[10]; IV (2.5) mg/kg", "result": 9.9, "unit": "mL/min/kg"}, {"measurement": "MRT0-inf", "setting": "[10]; IV (2.5) mg/kg", "result": 40.5, "unit": "h"}, {"measurement": "Vss", "setting": "[10]; IV (2.5) mg/kg", "result": 24, "unit": "L/kg"}, {"measurement": "AUC0-inf", "setting": "[10]; [19]", "result": 11.2, "unit": "µM·h"}, {"measurement": "CL", "setting": "[10]; [19]", "result": 7.1, "unit": "mL/min/kg"}, {"measurement": "MRT0-inf", "setting": "[10]; [19]", "result": 45, "unit": "h"}, {"measurement": "T1/2", "setting": "[10]; [19]", "result": 32, "unit": "h"}, {"measurement": "Vss", "setting": "[10]; [19]", "result": 19, "unit": "L/kg"}, {"measurement": "AUC0-t", "setting": "[10]; IV (2.5) mg/kg, separate assay, t = 72 h", "result": "9 ^# µM*hr"}, {"measurement": "AUC0-t", "setting": "[10]; IV (2.5) mg/kg, t = 24 h", "result": "3.5 ^¶ µM*hr"}, {"measurement": "Cmax", "setting": "[10]; PO (10) mg/kg", "result": 540, "unit": "nM"}, {"measurement": "Tmax", "setting": "[10]; PO (10) mg/kg", "result": 8, "unit": "h"}, {"measurement": "F", "setting": "[10]; PO (10) mg/kg, based on initial intravenous study at 24 h", "result": "79.5 ^§ %"}, {"measurement": "AUC0-t", "setting": "[10]; PO (10) mg/kg, t = 24 h", "result": "11 ^¶ µM*hr"}, {"measurement": "AUC", "setting": "[11]; 6.25 mg kg^−1 single oral dose", "result": 15.7, "unit": "µM·h"}, {"measurement": "AUC", "setting": "[11]; 12.5 mg kg^−1 single oral dose (single-dose cure)", "result": 31.4, "unit": "µM·h"}, {"measurement": "AUC", "setting": "[11]; 25 mg kg^−1 single oral dose", "result": 62.8, "unit": "µM·h"}, {"measurement": "AUC", "setting": "[11]; 50 mg kg^−1 single oral dose", "result": 125.6, "unit": "µM·h"}, {"measurement": "AUC0-inf", "setting": "[11]; PO (3) mg/kg", "result": 7.2, "unit": "µM·h"}, {"measurement": "Cmax", "setting": "[11]; PO (3) mg/kg", "result": 210, "unit": "nM"}, {"measurement": "MRT0-inf", "setting": "[11]; PO (3) mg/kg", "result": 35.4, "unit": "h"}, {"measurement": "Tmax", "setting": "[11]; PO (3) mg/kg", "result": 12, "unit": "h"}, {"measurement": "AUC0-t", "setting": "[11]; PO (3) mg/kg", "result": "6.4 ^¶ µM*hr"}, {"measurement": "AUC0-inf", "setting": "[11]; PO (9) mg/kg", "result": 22.6, "unit": "µM·h"}, {"measurement": "Cmax", "setting": "[11]; PO (9) mg/kg", "result": 600, "unit": "nM"}, {"measurement": "MRT0-inf", "setting": "[11]; PO (9) mg/kg", "result": 37.8, "unit": "h"}, {"measurement": "Tmax", "setting": "[11]; PO (9) mg/kg", "result": 12, "unit": "h"}, {"measurement": "AUC0-t", "setting": "[11]; PO (9) mg/kg", "result": "19.7 ^¶ µM*hr"}, {"measurement": "Cure of the infected animals", "setting": "[12]; single 25 mg kg^−1 oral dose", "result": 100, "unit": "%"}, {"measurement": "Parasite status up to 30-day end-point (bioluminescent imaging)", "setting": "[12]; single oral 25 mg kg^−1 or 50 mg kg^−1 dose", "result": "parasite-free"}, {"measurement": "Animals showing recrudescence at 6 days after treatment", "setting": "[12]; single oral dose of 12.5 mg kg^−1, n = 4", "result": "One in four animals"}, {"measurement": "Lowest single oral dose achieving sterile cure", "setting": "[12]; P. berghei", "result": 25, "unit": "mg/kg"}, {"measurement": "Lowest single oral dose with no recrudescence", "setting": "[13]; P. falciparum 3D7^HLH/BRD", "result": 12.5, "unit": "mg/kg"}, {"measurement": "Rate of the loss of bioluminescence", "setting": "[13]; single dose 6.25 mg kg^−1", "result": "slower"}, {"measurement": "Change in parasite-associated bioluminescence", "setting": "[13]; single dose 25 mg kg^−1 and 50 mg kg^−1", "result": "rapid decrease"}, {"measurement": "Ct value, P. falciparum UCE qRT-PCR", "setting": "[14]; blood 7 days after inoculation, 40 amplification cycles", "result": 40}, {"measurement": "Blood-stage marker (P. falciparum UCE transcript) by qRT-PCR", "setting": "[14]; blood 7 days after inoculation, single 10 mg kg^−1 oral dose", "result": "no amplification of the marker was detected; also recorded: not detected"}, {"measurement": "Liver-stage-associated bioluminescence signal", "setting": "[14]; huHep FRG knockout mice, single 10 mg kg^−1 oral dose 1 day after inoculation", "result": "No increase in bioluminescence intensity level; also recorded: no increase in bioluminescence signals"}, {"measurement": "Oocysts in mosquito midguts", "setting": "[15]; CD-1 mice, single oral 5 or 20 mg kg^−1, 2 days before mosquito feeding", "result": "No oocysts were detected"}, {"measurement": "Compound remaining in the circulation (plasma concentration)", "setting": "[15]; oral 25 mg kg^−1, 1 day after treatment", "result": 896.5, "unit": "ng/mL"}, {"measurement": "Compound remaining in the circulation (plasma concentration)", "setting": "[15]; oral 25 mg kg^−1, 4 days after treatment", "result": 170.5, "unit": "ng/mL"}, {"measurement": "Compound remaining in the circulation (plasma concentration)", "setting": "[15]; oral 25 mg kg^−1, 10 days after treatment", "result": 8.6, "unit": "ng/mL"}, {"measurement": "Transmission", "setting": "[15]; oral 1.25 mg kg^−1 and 0.31 mg kg^−1, 2 days before feeding mosquitoes", "result": "reduced transmission activity"}, {"measurement": "Transmission", "setting": "[15]; oral 5 mg kg^−1, 2 days before feeding mosquitoes", "result": "complete blocking of transmission"}, {"measurement": "Oocysts in mosquito midguts", "setting": "[15]; oral 25 mg kg^−1, blood feeding 1, 4 or 10 days after treatment", "result": "No oocysts were found"}, {"measurement": "Transcription of asexual marker SBP1 (qRT-PCR)", "setting": "[16]", "result": "decreased to undetectable levels"}, {"measurement": "Transcription of mature gametocyte marker Pfs25 (qRT-PCR)", "setting": "[16]", "result": "decreased to undetectable levels"}, {"measurement": "Mutagenicity (Ames test)", "setting": "[17]", "result": "non-mutagenic"}, {"measurement": "Recrudescence / resistance under constant drug pressure", "setting": "[18]", "result": "No recrudescence"}]}]}
